Results: ChEMBL document CHEMBL1649405, “Structure-activity relationships study of 6-chloro-4-(2-chlorophenyl)-3-(2-hydroxyethyl) quinolin-2(1H)-one derivatives as novel non-nucleoside anti-hepatitis B virus agents” (Eur J Med Chem, 2011)

Legend:
Hepatitis B virus [1] = test: Antiviral activity against Hepatitis B virus infected in human HepG2(2.2.15) cells assessed as inhibition of viral e antigen secretion after 6 days by ELISA; assay type: functional, organism-based; settings: HepG2 2.2.15, 144 h
Summary of the method: (§1)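 HepG 2.2.15 cells in DMEM with 10% FBS, 37 °C, 5% CO2. Treated for 6 days with refeeding every other day. Culture medium centrifuged at 6000 g to clear debris. HBeAg or HBsAg measured by quantitative ELISA on a microplate reader. IC50 = concentration giving 50% inhibition of secretion. Mean of two independent experiments.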

Hepatitis B virus [2] = test: Antiviral activity against Hepatitis B virus infected in human HepG2(2.2.15) cells assessed as inhibition of viral surface antigen secretion after 6 days by ELISA; assay type: functional, organism-based; settings: HepG2 2.2.15, 144 h; summary of the method: as §1
[3] = Cytotoxicity against human HepG2(2.2.15) cells; assay type: cell-based
Summary of the method: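 HepG 2.2.15 cells in DMEM with 10% FBS, 37 °C, 5% CO2. CC50 = concentration killing 50% of cells. Mean of two independent experiments.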

[4] = Selectivity index, ratio of CC50 for human HepG2(2.2.15) cells to IC50 for Hepatitis B virus infected in human HepG2(2.2.15) cells assessed as inhibition of viral surface antigen secretion; assay type: functional
Summary of the method: (§2)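 Ratio of CC50 in HepG 2.2.15 cells to the IC50 for HBeAg or HBsAg secretion. Both values come from ELISA and cytotoxicity runs on the same cell line. Each input is the mean of two independent experiments.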

[5] = Selectivity index, ratio of CC50 for human HepG2(2.2.15) cells to IC50 for Hepatitis B virus infected in human HepG2(2.2.15) cells assessed as inhibition of viral e antigen secretion; assay type: functional; summary of the method: as §2

Row | SMILES | IC50 (Hepatitis B virus [1]) [µM] | IC50 (Hepatitis B virus [2]) [µM] | CC50 [3] [µM] | Selectivity Index [4] | Selectivity Index [5]
1 | CCCCCCCC(=O)OCCc1c(-c2ccccc2Cl)c2cc(Cl)ccc2[nH]c1=O | > 78 | 40 | 78 | 1.9 | <1
2 | CCC(=O)OCCc1c(-c2ccccc2Cl)c2cc(Cl)ccc2[nH]c1=O | 62 | 59 | 95 | 1.6 | 1.5
3 | O=c1c(CCO)c(-c2ccccc2Cl)c2cc(Cl)ccc2n1Cc1ccccc1 | 12 | 12 | 26 | 2.2 | 2.2
4 | O=C(OCCc1c(-c2ccccc2Cl)c2cc(Cl)ccc2[nH]c1=O)c1cccnc1 | 55 | 55 | 170 | 3 | 3
5 | O=C(OCCc1c(-c2ccccc2Cl)c2cc(Cl)ccc2[nH]c1=O)C1CCCCC1 | 34 | 27 | 38 | 1.4 | 1.1
6 | O=c1cc(-c2ccccc2Cl)c2cc(Cl)ccc2[nH]1 | > 1000 | 460 | – | – | –
7 | O=C(OCCc1c(-c2ccccc2Cl)c2cc(Cl)ccc2[nH]c1=O)c1ccc([N+](=O)[O-])cc1 | 1600 | 1200 | 1600 | 1.4 | 1
8 | O=CCc1c(-c2ccccc2Cl)c2cc(Cl)ccc2[nH]c1=O | > 120 | 76 | 120 | 1.6 | <1
9 | O=C(/C=C/c1ccccc1)OCCc1c(-c2ccccc2Cl)c2cc(Cl)ccc2[nH]c1=O | 56 | 30 | 230 | 7.6 | 4
10 | CCCC(=O)OCCc1c(-c2ccccc2Cl)c2cc(Cl)ccc2[nH]c1=O | > 52 | 35 | 52 | 1.5 | <1
11 | O=C(OCCc1c(-c2ccccc2Cl)c2cc(Cl)ccc2[nH]c1=O)c1cccs1 | > 1700 | > 1700 | > 1700 | – | –
12 | CC12CCC(C(=O)OCCc3c(-c4ccccc4Cl)c4cc(Cl)ccc4[nH]c3=O)(OC1=O)C2(C)C (stereo not drawn) | > 1800 | 1500 | > 1800 | >1.2 | –
13 | O=C(COc1ccccc1)OCCc1c(-c2ccccc2Cl)c2cc(Cl)ccc2[nH]c1=O | > 81 | 56 | 81 | 1.5 | <1
14 | Nc1ccn([C@@H]2CS[C@H](CO)O2)c(=O)n1 [LAMIVUDINE] | 30000 | 27000 | – | 1.1 | 1
15 | COCC(=O)OCCc1c(-c2ccccc2Cl)c2cc(Cl)ccc2[nH]c1=O | > 74 | 32 | 74 | 1.4 | <1
16 | Cn1c(=O)c(CCO)c(-c2ccccc2Cl)c2cc(Cl)ccc21 | 34 | 22 | 34 | 1.6 | 1
17 | O=C(OCCc1c(-c2ccccc2Cl)c2cc(Cl)ccc2[nH]c1=O)C1CCCC1 | 46 | 46 | 46 | 1 | 1
18 | O=C(CCOc1ccccc1)OCCc1c(-c2ccccc2Cl)c2cc(Cl)ccc2[nH]c1=O | 35 | 33 | 46 | 1.4 | 1.3

Row | SMILES | IC50 (Hepatitis B virus [1]) [µM] | IC50 (Hepatitis B virus [2]) [µM] | CC50 [3] [µM] | Selectivity Index [4] | Selectivity Index [5]
19 | CC(=O)OCC(=O)OCCc1c(-c2ccccc2Cl)c2cc(Cl)ccc2[nH]c1=O | 71 | 57 | 100 | 1.8 | 1.4
20 | CC(=O)NCC(=O)OCCc1c(-c2ccccc2Cl)c2cc(Cl)ccc2[nH]c1=O | > 110 | 74 | 110 | 1.4 | <1
21 | O=C(O)CCC(=O)OCCc1c(-c2ccccc2Cl)c2cc(Cl)ccc2[nH]c1=O | > 110 | 150 | 110 | <1 | <1
22 | Clc1ccc2nc3c(c(-c4ccccc4Cl)c2c1)CCO3 | > 280 | > 280 | > 280 | – | –
23 | O=c1[nH]c2ccc(Cl)cc2c(-c2ccccc2Cl)c1CCO | 360 | 86 | 380 | 4.4 | 1
24 | CCCCC(=O)OCCc1c(-c2ccccc2Cl)c2cc(Cl)ccc2[nH]c1=O | > 200 | 82 | 200 | 2.4 | <1
25 | O=C(CN1C(=O)c2ccccc2C1=O)OCCc1c(-c2ccccc2Cl)c2cc(Cl)ccc2[nH]c1=O | > 960 | 170 | 960 | 5.7 | <1
26 | O=c1c(CCO)c(-c2ccccc2Cl)c2cc(Cl)ccc2n1Cc1c(F)cccc1F | > 2300 | 87 | > 2300 | >2.6 | –
27 | N#CCC(=O)OCCc1c(-c2ccccc2Cl)c2cc(Cl)ccc2[nH]c1=O | > 100 | 75 | 100 | 1.3 | <1
28 | CC(=O)N1CCC(C(=O)OCCc2c(-c3ccccc3Cl)c3cc(Cl)ccc3[nH]c2=O)CC1 | > 82 | 51 | 82 | 1.6 | <1
29 | O=C(OCCc1c(-c2ccccc2Cl)c2cc(Cl)ccc2[nH]c1=O)c1ccccc1 | > 43 | 32 | 43 | 1.42 | <1
30 | CC(=O)OCCc1c(-c2ccccc2Cl)c2cc(Cl)ccc2[nH]c1=O | > 27 | 74 | 27 | <1 | <1
31 | O=C(O)Cc1c(-c2ccccc2Cl)c2cc(Cl)ccc2[nH]c1=O | > 950 | 350 | 950 | 2.8 | <1
32 | C/C=C/C(=O)OCCc1c(-c2ccccc2Cl)c2cc(Cl)ccc2[nH]c1=O | 22 | 25 | 30 | 1.2 | 1.3
33 | C/C=C/C=C/C(=O)OCCc1c(-c2ccccc2Cl)c2cc(Cl)ccc2[nH]c1=O | 26 | 23 | 440 | 19 | 17
34 | Clc1ccc2nc3c(c(-c4ccccc4Cl)c2c1)CCS3 | > 2400 | > 2400 | > 2400 | – | –
35 | O=C(OCCc1c(-c2ccccc2Cl)c2cc(Cl)ccc2[nH]c1=O)c1ccco1 | 58 | 51 | 98 | 1.9 | 1.6
36 | O=C(/C=C/c1cccnc1)OCCc1c(-c2ccccc2Cl)c2cc(Cl)ccc2[nH]c1=O | 2200 | 34 | 39 | 1.1 | <1
